In paper PMC8463279 (Acta Pharmaceutica Sinica. B, 2021):
In brackets after ≈: the same amount, converted by molar mass. Where two headings read alike, the source gives them in different places.

How the values were obtained:
[1] = test system: P. falciparum strain CP286; test: Parasites growth inhibition assay, strain CP286; format: cell-based; conditions: Plasmodium falciparum
Procedure, shortened: (§1)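 P. falciparum grown in type O human red cells in RPMI 1640 with Albumax I, hypoxanthine, bicarbonate, 15 mmol/L HEPES and gentamycin, under 5% O₂/5% CO₂/90% N₂. Synchronised with alanine/HEPES or 5% sorbitol. Mid-ring parasites (0.5% parasitemia, 2% hematocrit) exposed to serially diluted test compound in triplicate for 72 h at 37 °C.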

P. falciparum strain Dd2 = test: Parasites growth inhibition assay, strain Dd2; format: cell-based; conditions: Plasmodium falciparum
Procedure, shortened: as §1

[2] = test system: 3D7 strain of P. falciparum; test: Parasites growth inhibition assay; format: cell-based; conditions: Plasmodium falciparum
Procedure, shortened: as §1

P. falciparum strain GB4 = test: Parasites growth inhibition assay, strain GB4; format: cell-based; conditions: Plasmodium falciparum
Procedure, shortened: as §1

P. falciparum strain C2A = test: Parasites growth inhibition assay, strain C2A; format: cell-based; conditions: Plasmodium falciparum
Procedure, shortened: as §1

[3] = test system: wildtype (WT) D10 parasites; test: Parasites growth inhibition assay, wildtype D10 strain; format: cell-based; conditions: Plasmodium falciparum
Procedure, shortened: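 Wildtype D10 or yDHOD-transgenic D10 parasites were challenged with test compound with or without 50 nmol/L proguanil. Growth inhibition used SYBR Green I: mid-ring cultures at 0.5% parasitemia and 2% hematocrit, in triplicate, for 72 h at 37 °C under 5% O₂/5% CO₂. Plates were freeze-thawed and lysed with SYBR Green I buffer, and fluorescence read at 485/538 nm. EC50 by nonlinear regression.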

[4] = Measurement of solubility; format: physicochemical; conditions: thermodynamic from solid
Procedure, shortened: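 Solid added to solvent to supersaturation and shaken 24 h at room temperature, then centrifuged and filtered. Aqueous supernatants were quantified by reversed-phase HPLC against a standard curve prepared in methanol. For organic solvents, the dissolved solid was weighed after removing solvent under reduced pressure.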

P. falciparum strain 803 = test: Parasites growth inhibition assay, strain 803; format: cell-based; conditions: Plasmodium falciparum
Procedure, shortened: as §1

[5] = test system: P. falciparum strain PC26; test: Parasites growth inhibition assay, strain PC26; format: cell-based; conditions: Plasmodium falciparum
Procedure, shortened: as §1

[6] = test system: P. falciparum strain Fab9; test: Parasites growth inhibition assay, strain Fab9; format: cell-based; conditions: Plasmodium falciparum
Procedure, shortened: as §1

HepG2 cells = test: Cytotoxicity assay; format: cell-based, Human; conditions: CC50 / EC50 on 3D7
Procedure, shortened: (§2)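 HepG2 cells in DMEM with 10% FBS and penicillin-streptomycin, seeded at 6,000/well and attached overnight at 37 °C, 5% CO₂. Test compound in DMSO diluted into medium and added; 24 h incubation. CCK-8 added for 2–4 h, then absorbance read at 450 nm. CC50 (reported as EC50) from nonlinear logistic regression. SI is CC50 over 3D7 EC50.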

Cytotoxicity assay = format: cell-based, Human; conditions: human, HepG2 cells
Procedure, shortened: as §2

[7] = biological target: PFQi4 bc1 complex with P. falciparum-like modifications in the Qi-site (Saccharomyces cerevisiae, UniProt P00163, A191L/F225L/I17L/I195F/I226L/L198I/L40F/M221F/Q22C/S20Y/S34F/V41F/Y16H); test: Decylubiquinol-cytochrome c reductase activity, yeast bc1 mutant PFQi4; format: biochemical
Procedure, shortened: (§3)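 Yeast cytochrome b mutants carry P. falciparum-like substitutions and are otherwise isogenic. Mitochondria from mid-log YPGal cultures were made via zymolyase protoplasts, osmotic shock and differential centrifugation; bc1 content came from dithionite-reduced spectra. Assay at room temperature: 20 µmol/L cytochrome c in 10 mmol/L potassium phosphate pH 7, 0.01% lauryl-maltoside, 1 mmol/L KCN. bc1 was 6 nmol/L (wildtype) or 20 nmol/L (mutants), started with 40 µmol/L decylubiquinol.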

[8] = biological target: PF11 bc1 complex with P. falciparum-like modifications in the Qo-site (Saccharomyces cerevisiae, UniProt P00163, C133V/C134L/F296L/H141Y/I299L/L275F/M295V/R283K/V135P/Y136W); test: Decylubiquinol-cytochrome c reductase activity, yeast bc1 mutant PF11; format: biochemical
Procedure, shortened: as §3

[9] = biological target: T1, wildtype yeast bc1 complex (Saccharomyces cerevisiae, UniProt P00163); test: Decylubiquinol-cytochrome c reductase activity, wildtype yeast bc1; format: biochemical; conditions: at 10 μmol/L, data not shown
Procedure, shortened: as §3

[10] = test system: Plasmodium yoelii-infected mouse models; test: In vivo efficacy study on P. yoelii-infected mice; conditions: once a day for 4 days
Procedure, shortened: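 Female BALB/c mice (25 g, 6–8 weeks), specific pathogen-free, five per group. Infected intraperitoneally with about 1×10⁶ P. yoelii-infected red cells on Day 0, then randomised. Test compound in aqueous 5% DMSO / 18% PEGylated castor oil given intraperitoneally once daily for 4 days from Day 1. Chloroquine and DMSO groups included. Parasitemia by Giemsa-stained smear microscopy; survival followed, with CO₂ euthanasia at distress. Mean ± SD, n = 5.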

[11] = test system: various P. falciparum strains; test: Parasites growth inhibition on the panel of various P. falciparum strains; format: cell-based, Plasmodium falciparum; conditions: all strains of Table 2
Procedure, shortened: as §1

[12] = biological target: T2, PF12 bc1 complex (PF11 changes plus Y279S) (Saccharomyces cerevisiae, UniProt P00163, C133V/C134L/F296L/H141Y/I299L/L275F/M295V/R283K/V135P/Y136W/Y279S); test: Decylubiquinol-cytochrome c reductase activity, yeast bc1 mutant PF12; format: biochemical
PfNDH2 = biological target: T3, PfNDH2 (Plasmodium falciparum, UniProt Q8I302); test: Enzymatic activity assay of PfNDH2; format: biochemical, P. falciparum
T3 sequence (Q8I302 1-533): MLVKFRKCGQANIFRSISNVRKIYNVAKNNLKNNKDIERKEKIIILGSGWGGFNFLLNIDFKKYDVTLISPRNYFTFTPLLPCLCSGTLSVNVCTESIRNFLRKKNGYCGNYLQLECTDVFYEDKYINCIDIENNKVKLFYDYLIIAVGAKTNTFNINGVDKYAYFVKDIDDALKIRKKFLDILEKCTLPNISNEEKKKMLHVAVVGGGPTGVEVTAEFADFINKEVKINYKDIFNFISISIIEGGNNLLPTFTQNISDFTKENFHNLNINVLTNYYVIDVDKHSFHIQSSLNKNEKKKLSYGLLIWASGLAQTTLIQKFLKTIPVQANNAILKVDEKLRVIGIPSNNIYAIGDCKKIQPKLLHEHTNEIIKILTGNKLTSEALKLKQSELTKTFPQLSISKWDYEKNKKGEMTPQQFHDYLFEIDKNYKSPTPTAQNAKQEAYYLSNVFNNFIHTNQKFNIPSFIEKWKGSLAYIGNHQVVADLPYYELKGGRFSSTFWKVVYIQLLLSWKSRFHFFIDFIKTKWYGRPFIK
Procedure, shortened: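 Reaction started with enzyme; NADH decrease followed continuously at 340 nm (ε 6220 L/(mol·cm)); IC50 by nonlinear regression. Kinetics varied UQ₁ (5–100 µmol/L) or NADH (10–600 µmol/L) at several inhibitor concentrations; Lineweaver–Burk analysis.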

Pfbc1 = biological target: T4, Pfbc1 (Plasmodium falciparum, UniProt Q02768); test: Decylubiquinol-cytochrome c reductase activity of Pfbc1; format: biochemical, P. falciparum
T4 sequence (Q02768 1-376): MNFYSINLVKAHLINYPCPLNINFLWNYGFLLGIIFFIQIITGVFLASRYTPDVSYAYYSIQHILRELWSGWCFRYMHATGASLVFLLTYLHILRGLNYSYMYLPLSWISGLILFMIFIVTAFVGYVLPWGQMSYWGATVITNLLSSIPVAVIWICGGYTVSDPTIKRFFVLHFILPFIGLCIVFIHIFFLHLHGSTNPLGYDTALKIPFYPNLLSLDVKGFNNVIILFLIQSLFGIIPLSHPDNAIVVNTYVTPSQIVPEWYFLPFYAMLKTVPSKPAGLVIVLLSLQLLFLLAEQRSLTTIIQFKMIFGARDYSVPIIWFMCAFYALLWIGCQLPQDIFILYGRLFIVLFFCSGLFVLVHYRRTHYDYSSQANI

[13] = biological target: T2, PF12 bc1 complex (PF11 changes plus Y279S); conditions: cited from earlier work
[14] = biological target: T1, wildtype yeast bc1 complex; conditions: at 1 μmol/L; cited from earlier work
[15] = 0.01 mol/L HCl, pH 2, simulated gastric fluid
[16] = dichloromethane, organic solvent or mixture
[17] = methanol, organic solvent or mixture

Row | Compound | EC50 [1] [nM] | EC50 (P. falciparum strain Dd2) [nM] | EC50 [2] [nM] | EC50 (P. falciparum strain GB4) [nM] | EC50 (P. falciparum strain C2A) [nM] | EC50 [3] [nM] | solubility at 24 h [4, 15] [mM] | solubility at 24 h [4, 16] [mM] | solubility at 24 h [4, 17] [mM] | solubility at 24 h ([4]; water) [mM] | EC50 (P. falciparum strain 803) [nM] | EC50 [5] [nM] | EC50 [6] [nM] | SI (selectivity index) (HepG2 cells) | CC50 at 24 h (Cytotoxicity assay) [nM] | further results
1 | Cc1c(-c2ccc(Cc3ccc(OC(F)(F)F)cc3)c(CN(C)C)c2)[nH]c2cccc(F)c2c1=O [Compound 24] | 4.56 | 2.05 | 2.09 | 1.02 | 1.44 | 3.23 | 0.496 (≈ 240 µg/mL) | 19 (≈ 9210 µg/mL) | 110 (≈ 53300 µg/mL) | 0.04 (≈ 19.4 µg/mL) | 9.3 | 3.17 | 6.01 | >4785 | > 10000 | –
2 | CCCCCN(C)Cc1cc(-c2[nH]c3cccc(F)c3c(=O)c2C)ccc1Cc1ccc(OC(F)(F)F)cc1 [Compound 30] | – | – | 0.61 | – | – | – | 0.337 (≈ 182 µg/mL) | 370 (≈ 200000 µg/mL) | 34 (≈ 18400 µg/mL) | 0.0064 (≈ 3.46 µg/mL) | – | – | – | >16,393 | > 10000 | –
3 | CCCCCCCN(C)Cc1cc(-c2[nH]c3cccc(F)c3c(=O)c2C)ccc1Cc1ccc(OC(F)(F)F)cc1 [Compound 31] | – | – | 0.3 | – | – | – | 0.0194 (≈ 11 µg/mL) | 420 (≈ 239000 µg/mL) | 32 (≈ 18200 µg/mL) | 0.002 (≈ 1.14 µg/mL) | – | – | – | >33,333 | > 10000 | –
4 | CCCN(C)Cc1cc(-c2[nH]c3cccc(F)c3c(=O)c2C)ccc1Cc1ccc(OC(F)(F)F)cc1 [RYL-581] | – | 0.44 | 0.056 | 0.23 | 0.29 | 0.7 | 0.428 (≈ 219 µg/mL) | 64 (≈ 32800 µg/mL) | 37 (≈ 19000 µg/mL) | 0.0136 (≈ 6.97 µg/mL) | 0.96 | 0.31 | 0.27 | >178,571 | > 10000 | IC50 [7]: ~10000 nM; Resistance of PFQi4 bc1 complex compared to wild type [7]: increased reactivity; IC50 [8]: ~300 nM; Inhibition of wildtype yeast bc1 complex [9]: only slight inhibition; Day by which parasites were completely cleared ([10]; 3 mg/kg/d intraperitoneal): ≤ 22 days; Final survival rate ([10]; 3 mg/kg/d intraperitoneal, 5 mice): 80%; Day by which all mice were cured ([10]; 10 mg/kg/d intraperitoneal): ≤ 16 days; Survival rate ([10]; 10 mg/kg/d intraperitoneal, 5 mice): 100%; EC50 values on various strains, in words [11]: sub-nanomolar; IC50 [12]: ~1000 nM; Increase of mid-point inhibitory concentration PF12 compared to PF11 [12]: three-fold; Potency on PfNDH2 decreased as compared to RYL-552 (PfNDH2): 11 fold; IC50 (PfNDH2; IC50 PfNDH2, 200 μmol/L NADH, 100 μmol/L UQ1): 42.2 nM; Type of inhibition of PfNDH2 (Lineweaver–Burk) (PfNDH2; substrates Q (UQ1) and NADH varied): non-competitive; IC50 (Pfbc1): 0.51 nM
5 | Cc1c(-c2ccc(Cc3ccc(OC(F)(F)F)cc3)c(CN3CCCC3)c2)[nH]c2cccc(F)c2c1=O [Compound 25] | 4.81 | 2.18 | 2.89 | 1.41 | 7.01 | 2.32 | 0.45 (≈ 230 µg/mL) | 30 (≈ 15300 µg/mL) | 37 (≈ 18900 µg/mL) | 0.0163 (≈ 8.32 µg/mL) | 9.81 | 3.3 | 5.33 | >3460 | > 10000 | –
6 | O=C1C(O)=C([C@H]2CC[C@H](c3ccc(Cl)cc3)CC2)C(=O)c2ccccc21 [Atovaquone, atovaquone, reference compound] | – | – | 0.45 | – | – | – | 0.0006 (≈ 0.22 µg/mL) | 29 (≈ 10600 µg/mL) | 29 (≈ 10600 µg/mL) | 0.0007 (≈ 0.257 µg/mL) | – | – | – | – | > 10000 | Increase of mid-point inhibitory concentration PF12 compared to PF11 [13]: > 100 fold; Inhibition of wildtype yeast bc1 complex [14]: fully inhibited
